Laboratory results taken from ChEMBL document CHEMBL1140143, “Combining ligand-based pharmacophore modeling, quantitative structure-activity relationship analysis and in silico screening for the discovery of new potent hormone sensitive lipase inhibitors” (J Med Chem, 2008).

target: T1, Hormone-sensitive lipase (Rattus norvegicus, UniProt P15304); assay: Inhibition of HSL in Wistar rat isolated fat cells by spectrophotometric assay
T1 sequence (P15304 whole entry): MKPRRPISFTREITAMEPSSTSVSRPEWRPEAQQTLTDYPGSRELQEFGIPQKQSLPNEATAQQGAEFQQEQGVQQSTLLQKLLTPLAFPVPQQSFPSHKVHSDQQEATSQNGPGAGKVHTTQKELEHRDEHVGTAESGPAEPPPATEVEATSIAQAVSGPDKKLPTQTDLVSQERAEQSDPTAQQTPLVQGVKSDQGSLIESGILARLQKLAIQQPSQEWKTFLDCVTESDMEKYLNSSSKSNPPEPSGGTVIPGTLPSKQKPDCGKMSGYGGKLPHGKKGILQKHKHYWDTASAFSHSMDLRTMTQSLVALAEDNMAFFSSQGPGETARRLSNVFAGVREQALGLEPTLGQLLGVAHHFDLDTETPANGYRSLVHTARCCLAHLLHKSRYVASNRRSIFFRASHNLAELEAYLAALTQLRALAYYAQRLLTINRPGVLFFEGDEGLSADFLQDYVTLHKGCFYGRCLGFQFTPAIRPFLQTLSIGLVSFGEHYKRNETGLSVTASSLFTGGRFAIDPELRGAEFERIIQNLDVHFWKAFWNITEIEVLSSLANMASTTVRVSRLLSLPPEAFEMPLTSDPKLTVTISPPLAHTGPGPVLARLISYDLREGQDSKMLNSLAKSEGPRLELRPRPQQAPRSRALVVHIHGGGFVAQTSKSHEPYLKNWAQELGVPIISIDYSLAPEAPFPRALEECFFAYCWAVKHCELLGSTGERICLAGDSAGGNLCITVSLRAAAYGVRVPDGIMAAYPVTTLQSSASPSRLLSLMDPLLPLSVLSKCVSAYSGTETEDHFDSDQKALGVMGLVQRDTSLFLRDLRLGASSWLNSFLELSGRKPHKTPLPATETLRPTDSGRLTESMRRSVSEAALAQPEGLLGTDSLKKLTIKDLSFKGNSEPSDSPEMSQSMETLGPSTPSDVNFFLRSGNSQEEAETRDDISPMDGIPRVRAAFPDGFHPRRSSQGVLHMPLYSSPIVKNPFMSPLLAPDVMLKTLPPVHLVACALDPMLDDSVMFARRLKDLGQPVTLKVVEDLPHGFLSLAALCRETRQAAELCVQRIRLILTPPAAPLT

SMILES | IC50 [nM]
O=C(OCc1ccccc1)c1ccccc1 [BENZYL BENZOATE] | 1100
CSc1nc(-c2ccc(OC(F)(F)F)cc2)nn1C(=O)N(C)c1ccccc1 | 4.41
Cc1c(C(C)C)c(=O)on1C(=O)N1CCSCC1 | 8
Cc1c(CC(C)C)c(=O)on1C(=O)N1CCC(C)CC1 | 3
CSc1nc(-c2ccc(C(F)(F)F)cc2)nn1C(=O)N(C)C | 1.76
Cc1c(C(C)C)c(=O)on1C(=O)N(C)Cc1ccccc1F | 4
Cc1c(C(C)C)c(=O)on1C(=O)N(C)Cc1ccc(F)cc1 | 111
COCCc1c(C)n(C(=O)N2CCC(c3cccc(F)c3)CC2)oc1=O | 20
Cc1c(C2CCOCC2)c(=O)on1C(=O)N1CCCCC1 | 71
Cc1c(C(C)C)c(=O)on1C(=O)N(C)Cc1cccc(F)c1 | 5
Cc1ccc(CN(C)C(=O)n2oc(=O)c(C(C)C)c2C)cc1 | 408
Cc1c(C(C)C)c(=O)on1C(=O)N1CCC(c2ccc(C(F)(F)F)cc2)CC1 | 160
Cc1c(C(C)C)c(=O)on1C(=O)NC(C)(C)C | > 1000
CCCCCCSc1nc(-c2ccc(C)cc2)nn1C(=O)N(C)c1ccccc1 | 12.3
Cc1c(C(C)C)c(=O)on1C(=O)N(C)Cc1cccs1 | 2
Cc1c(C(C)C)c(=O)on1C(=O)N1CC(C)CCC1C (stereo not drawn) | 460
CCN(CC)C(=O)C1CCCN(C(=O)n2oc(=O)c(C(C)C)c2C)C1 (stereo not drawn) | > 1000
Cc1c(C2CCCCC2)c(=O)on1C(=O)N1CCCCC1 | 11
CSc1nc(-c2cccc3ccccc23)nn1C(=O)N(C)C | 35.3
CSc1nc(-c2ccc(Cl)cc2)nn1C(=O)N(C)C | 0.353
COc1ccc(C(=O)c2ccccc2)c(O)c1 [OXYBENZONE] | 3250
Cc1c(C2CCCC2)c(=O)on1C(=O)N1CCCCC1 | 6
Cc1c(C(C)C)c(=O)on1C(=O)N1CCc2ccccc21 | > 1000
Cc1c(C(C)C)c(=O)on1C(=O)N(C)Cc1ccco1 | 4

SMILES | IC50 [nM]
Cc1c(C(C)C)c(=O)on1C(=O)N1CCCCC1 | 2
CCSc1nc(-c2ccc(Cl)cc2)nn1C(=O)N(C)C | 3.71
COC(=O)c1nnn(CCc2c[nH]c3ccccc23)c1C(=O)OC | 5000
Cc1c(C(C)C)c(=O)on1C(=O)N1CCC(C(=O)c2ccccc2)CC1 | 250
O=C(N1CCCCC1)n1nc(-c2ccc(Cl)cc2)nc1SCC1CC1 | 3.53
CCc1c(C)n(C(=O)N2CCCCC2)oc1=O | 18
Cc1c(Cc2ccccc2)c(=O)on1C(=O)N1CCCCC1 | 5
COc1nn(-c2ccc(NC(=O)c3ccc(C(C)(C)C)cc3)cc2)c(=O)o1 | 0.41
Cc1c(C(C)C)c(=O)on1C(=O)N1CCCCCC1 | 62
Cc1c(C(C)C)c(=O)on1C(=O)NCC1CCCCC1 | 72
CCCCc1c(C)n(C(=O)N2CCC(C)CC2)oc1=O | 1
Cc1c(C(C)C)c(=O)on1C(=O)N1CCN(c2ccccc2Cl)CC1 | 30
Cc1c(C(C)C)c(=O)on1C(=O)Nc1ccccc1 | > 1000
Cc1c(C2CCS(=O)(=O)CC2)c(=O)on1C(=O)N1CCCCC1 | 55
Cc1ccc(-c2nc(SCc3ccccc3)[nH]c(=O)c2CCO)cc1 | 2980
COCCc1c(C)n(C(=O)N2CCCCC2)oc1=O | 10
Cc1c(C(C)C)c(=O)on1C(=O)N(C)c1ccccc1 | 7
Cc1c(Sc2ccccc2)c(=O)on1C(=O)N1CCCCC1 | 6
CCCCCCSc1nc(-c2ccc(Cl)cc2)nn1C(=O)N1CCOCC1 | 882
COc1ccc(-c2nc(SC)n(C(=O)N(C)C)n2)cc1 | 15.9
Cc1c(C(C)C)c(=O)on1C(=O)N(C)CCc1ccccc1 | 180
Cc1c(C(C)C)c(=O)on1C(=O)N1CCNCC1 | > 1000
Cc1c(C(C)C)c(=O)on1C(=O)N1CCC(c2cccc(F)c2)CC1 | 12
Cc1c(-c2ccccc2)c(=O)on1C(=O)N1CCCCC1 | 14

SMILES | IC50 [nM]
CCOC(=O)C1CCN(C(=O)n2oc(=O)c(C(C)C)c2C)CC1 | 6
Cc1c(C(C)C)c(=O)on1C(=O)N1CCC[C@@H](C)C1 | 20
Cc1c(C2CCCCC2)c(=O)on1C(=O)N1CCC(C)CC1 | 4
Cc1c(Cc2cc3ccccc3n2C)c(=O)on1C(=O)N1CCCCC1 | 17
Cc1c(C(C)C)c(=O)on1C(=O)N1CCN(c2ccccc2)CC1 | 6
CN(C(=O)n1nc(-c2ccc(Cl)cc2)nc1SCC1CC1)c1ccccc1 | 1.09
CCSCc1ccccc1OC(=O)NC [ETHIOFENCARB] | 370
Cc1c(C(C)C)c(=O)on1C(=O)N1CCC(O)CC1 | 166
Cc1c(C(C)C)c(=O)on1C(=O)N(C)CCC#N | > 1000
CCCCCCSc1nc(-c2ccc(C)cc2)nn1C(=O)N(C)C | 882
Cc1c(C2CCSCC2)c(=O)on1C(=O)N1CCC(C)CC1 | 6
O=C(N1CCCCC1)n1nc(-c2ccc(Cl)cc2)nc1SCC(F)(F)F | 7.06
Cc1c(C(C)C)c(=O)on1C(=O)N1CC=CC1 | 72
CCCCc1c(C)n(C(=O)N2CCCCC2)oc1=O | 7
Cc1ccc(C2CCN(C(=O)n3oc(=O)c(C(C)C)c3C)CC2)cc1 | 37
CCN(CC)C(=O)n1oc(=O)c(C(C)C)c1C | 1400
Cc1c(C(C)C)c(=O)on1C(=O)N1CCCC1 | 15
CSc1nc(-c2ccc(OC(F)(F)F)cc2)nn1C(=O)N(C)C | 1.76
CSc1nc(/C=C/c2ccccc2)nn1C(=O)N(C)C | 882
Cc1c(Sc2ccc(Cl)cc2)c(=O)on1C(=O)N1CCCCC1 | 6
CSc1nc(-c2ccc(Cl)cc2)nn1C(=O)N(C)c1ccccc1 | 2.82
Cc1c(C(C)C)c(=O)on1C(=O)N1CCCCC1C (stereo not drawn) | 93
COCCc1c(C)n(C(=O)N2CCC(c3cccc(C)c3)CC2)oc1=O | 23

target: T2, Hormone-sensitive lipase (Rattus norvegicus) (UniProt P15304); assay: Inhibition of HSL in Wistar rat isolated fat cells at 10 uM by spectrophotometric assay
T2 sequence (whole entry): T1 sequence (P15304 whole entry)
In short: (§1)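 HSL extract from male Wistar rat epididymal fat cells (collagenase-isolated, homogenized in Tris-HCl pH 7.0/sucrose, ether-extracted supernatant). Enzyme preincubated with compound 30 min at 37 °C, then p-nitrophenyl butyrate added at 10 µM in phosphate buffer pH 7.25 with dithioerythritol; DMSO ≤1.0%. A400 read at 1, 3, 6 min at 37 °C; residual activity versus no-compound control; mean of ≥3 measurements.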

SMILES | inhibition [%]
O=C(OCc1ccccc1)c1ccccc1 [BENZYL BENZOATE] | 66
O=C(/C(=N/c1ccccc1)NO)c1ccccc1 | 23
CCOC(=O)c1c(C)c2c(n1C)CC/C(=C\N1CCCCC1)C2=O | 10
COc1ccc(Cc2ccc3nc(O)cc(C)c3c2)cc1S(=O)(=O)O | 24
COc1ccc2cc([C@H](C)C(=O)O)ccc2c1 | 64
COC(=O)c1ccc(C)c(NS(=O)(=O)c2ccc3c(c2)c(=O)sn3C)c1 | 24
CC(C)=NNc1ccnc(SCc2ccccc2)n1 | 2
Cc1ncc(COCc2ccccc2)c(CO)c1OCc1ccccc1 | 31
O=C(NC(Cc1ccccc1)C(=O)O)C(=O)c1c[nH]c2ccc(Cl)cc12 (stereo not drawn) | 26
COc1cc(CNC(=O)CCCC/C=C/C(C)C)ccc1O | 33
COc1ccc(Br)c(C(=O)O)c1OS(=O)(=O)c1ccc(C)cc1 | 30
COc1ccc(C(=O)c2ccccc2)c(O)c1 [OXYBENZONE] | 44
COC(=O)c1nnn(CCc2c[nH]c3ccccc23)c1C(=O)OC | 52
COC(=O)C1Oc2ccc(Cl)cc2C1=O (stereo not drawn) | 3
CCC(CCC#N)C(=O)c1ccc(C)o1 (stereo not drawn) | 14
COC1=CC(=O)OC(C)(c2ccccc2)C1 (stereo not drawn) | 24
O=S(=O)(Oc1ccc(Cl)cc1)c1ccc(Cl)cc1 | 26
COC1=CC(=O)OC(c2ccco2)C1 (stereo not drawn) | 12
COc1ccc(C(O)c2cc3ccccc3n2S(=O)(=O)c2ccccc2)cc1 (stereo not drawn) | 29
CCSCc1ccccc1OC(=O)NC [ETHIOFENCARB] | 52
COC(=O)Cc1nc2ccc(OC)cc2nc1O | 15
O=C(CC(=O)c1ccccc1)c1ccccc1 | 28

target: T2, Hormone-sensitive lipase (Rattus norvegicus); assay: Inhibition of HSL in Wistar rat isolated fat cells at 1 uM by spectrophotometric assay; in short: as §1

SMILES | inhibition [%]
O=C(COC(=O)c1ccccc1)c1ccccc1 | 9
CC(C)[C@H](C(=O)O[C@H](C#N)c1cccc(Oc2ccccc2)c1)c1ccc(Cl)cc1 | 33
CCOC(=O)c1nc2ccccc2nc1NCc1ccc(OC)cc1 | 27
CC(=O)Oc1cc(OCCCc2ccc(F)cc2)cc2c1-c1ccccc1CC2 | 24
CC(C)C(C(=O)OC(C#N)c1cccc(Oc2ccccc2)c1)c1ccc(Cl)cc1 (stereo not drawn) | 37
CC1(C)C(C(=O)OC(C#N)c2cccc(Oc3ccccc3)c2)C1(C)C (stereo not drawn) | 35
Cc1ccc(S(=O)(=O)Nc2cccc3cc(Cl)ccc23)cc1 | 15
O=c1c(O)c(-c2ccccc2)oc2ccccc12 | 23
O=C(/C=C/c1ccccc1)OCCc1ccccc1 | 12
CCOc1ccc([Si](C)(C)CCCc2ccc(F)c(Oc3ccccc3)c2)cc1 | 6
